The nature of experiment [1]: hit retest on RPL19A-GFP reporter strain – cell-based, S. cerevisiae, flow cytometry, cherry picks, mother/daughter gates, confirmation (AID 2270;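 active = GFP response below 50% of the DMSO control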). The following applies: 3 h, at 10 µM, stronger effect = lower value, 100 = same GFP as DMSO wells. Background: In flow cytometry, cells or beads pass a laser one at a time.
The nature of experiment [2]: yeast TOR pathway reporter LAP4-GFP change – cell-based, cherry picks, flow cytometry, mother/daughter gates, confirmation (AID 2271;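 active = GFP response above 150% of the DMSO control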;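 note: ratio of sample to DMSO plate mean so 100% equals DMSO level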). Conditions: S. cerevisiae LAP4-GFP strain, 3 h, at 10 µM, stronger effect = higher value, 100 means same as DMSO control. The gist of the method: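 Measured by: GFP by flow cytometry. Test system: GFP-fusion yeast strain. Input: yeast cells seeded at OD600 of 0.2. Timing: 30 °C, 3 h compound incubation, rotating. Buffer or medium: synthetic complete medium for yeast. Benchmarks: DMSO-only negative wells, rapamycin 400 ng/mL positive wells. Compound: 10 µM single dose.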

Experiment [3] can be described thus: TOR pathway reporter MEP2-GFP, retest of hits – S. cerevisiae, flow cytometry GFP, cherry picks, confirmation (AID 2272;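 active = GFP response above 150% of the DMSO control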;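 note: ratio of well signal to plate DMSO mean so 100% equals DMSO level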). The following applies: S. cerevisiae MEP2-GFP strain, 3 h, at 10 µM, stronger effect = higher value.
Experiment [4] in a line: yeast AGP1-GFP fluorescence change, single-dose – cell-based, flow cytometry, S. cerevisiae, cherry picks, confirmation (AID 2273).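 Note: median GFP channel fluorescence over the whole cell population gate.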 Conditions: S. cerevisiae AGP1-GFP strain, 3 h, at 10 µM.
The nature of experiment [5]: TOR pathway CIT2 reporter hit retest – S. cerevisiae, GFP fusion, cherry picks, mother/daughter gates, confirmation (AID 2274). Conditions: S. cerevisiae CIT2-GFP strain, flow cytometry, 3 h, at 10 µM, stronger effect = higher value.
Where [6] appears, read: measured here: daughter cell gate.
Where [7] appears, read: measured here: mother cell gate.
The mark [8] stands for this setting: measured here: daughter cell gate response.
[9] abbreviates: measured here: mother cell gate response.

Active and inactive are the calls of the source.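 Rule for the calls, unless noted: active = GFP response above 150% of the DMSO level; inconclusive = fewer than 70 events counted for a yeast strain; inactive = the rest.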

With `COc1ccccc1-c1nnc(NC(=O)c2ccc(S(=O)(=O)N(C)C)cc2)o1`, the GFP response vs DMSO is 99.2% (inactive) in experiment [1], 98.6% in experiment [1] (setting [6]), 98.7% in experiment [1] (setting [7]) and 119% (inactive) in experiment [3]. Also, the GFP response relative to DMSO is 111% (inactive) in experiment [2], 112% in experiment [2] (setting [8]) and 109% in experiment [2] (setting [9]). The GFP response, % of DMSO was 93.3% (inactive) in experiment [4], 105% (inactive) in experiment [5], 106% in experiment [5] (setting [6]) and 106% in experiment [5] (setting [7]).
With `O=C(O)c1ccc2ccc3ccccc3c2c1`, the GFP response vs DMSO in experiment [1] is 96.6% (inactive); in experiment [1] (setting [6]), 94.2%; in experiment [1] (setting [7]), 95%; in experiment [3] it was 96.8% (inactive). Besides, the GFP response relative to DMSO is 99.5% (inactive) in experiment [2], 97.5% in experiment [2] (setting [8]) and 98.4% in experiment [2] (setting [9]). The GFP response, % of DMSO was 105% (inactive) in experiment [4], 122% (inactive) in experiment [5], 121% in experiment [5] (setting [6]) and 121% in experiment [5] (setting [7]).
In the case of `COc1ccc(OC)c(C2CC(c3c(-c4ccccc4)c4cc(Cl)ccc4[nH]c3=O)=NN2S(C)(=O)=O)c1` (stereo unspecified), the GFP response vs DMSO in experiment [1] was 100% (inactive); in experiment [1] (setting [6]), 99%; in experiment [1] (setting [7]), 102%; in experiment [3], 100% (inactive). For the same molecule, the figures for the GFP response relative to DMSO in experiment [2], in experiment [2] (setting [8]) and in experiment [2] (setting [9]) were 92.6% (inactive), 92.5% and 97.2%, respectively. The GFP response, % of DMSO in experiment [4] was 96.1% (inactive); in experiment [5], 97.8% (inactive); in experiment [5] (setting [6]) it was 96.5%; in experiment [5] (setting [7]), 97.7%.
In the case of `CCOC(=O)C(CC)Sc1ncnc2c1nnn2-c1ccc(F)cc1` (stereo unspecified), the GFP response vs DMSO was 94.8% (inactive) in experiment [1], 95.1% in experiment [1] (setting [6]), 95.8% in experiment [1] (setting [7]) and 96.2% (inactive) in experiment [3]. For the same molecule, the GFP response relative to DMSO in experiment [2] was 101% (inactive); in experiment [2] (setting [8]), 101%; in experiment [2] (setting [9]), 99.3%. Also, the GFP response, % of DMSO in experiment [4] was 94.8% (inactive); in experiment [5] it was 96.9% (inactive); in experiment [5] (setting [6]), 97.2%; in experiment [5] (setting [7]) it was 97.3%.
As to `O=C(NNC(=S)NC(=O)C12CC3CC(CC(C3)C1)C2)c1ccncc1`, the GFP response vs DMSO is 109% (inactive) in experiment [1], 115% in experiment [1] (setting [6]), 106% in experiment [1] (setting [7]) and 112% (inactive) in experiment [3]. The figures for the GFP response relative to DMSO in experiment [2], in experiment [2] (setting [8]) and in experiment [2] (setting [9]) were 137% (inactive), 125% and 136%, respectively. Further, the GFP response, % of DMSO in experiment [4] was 97.3% (inactive); in experiment [5], 115% (inactive); in experiment [5] (setting [6]), 124%; in experiment [5] (setting [7]) it was 106%.
Regarding `O=c1c2c(-c3ccc(Cl)cc3)csc2ncn1/N=C/c1cccc([N+](=O)[O-])c1O`, the GFP response vs DMSO in experiment [1] is 99.3% (inactive); in experiment [1] (setting [6]), 99.3%; in experiment [1] (setting [7]) it was 98.6%; in experiment [3], 99.5% (inactive). In addition, the GFP response relative to DMSO in experiment [2] is 97.7% (inactive); in experiment [2] (setting [8]), 95%; in experiment [2] (setting [9]) it was 99.5%. For the same molecule, the GFP response, % of DMSO in experiment [4] was 96.2% (inactive); in experiment [5] it was 99.3% (inactive); in experiment [5] (setting [6]) it was 98.3%; in experiment [5] (setting [7]) it was 98%.
In the case of `CCc1ccc(C(=O)/C=C/c2ccc([N+](=O)[O-])o2)cc1`, the GFP response vs DMSO in experiment [1] is 104% (inactive); in experiment [1] (setting [6]), 108%; in experiment [1] (setting [7]) it was 103%; in experiment [3], 180% (active). Moreover, the GFP response relative to DMSO is 146% (inactive) in experiment [2], 141% in experiment [2] (setting [8]) and 152% in experiment [2] (setting [9]). The GFP response, % of DMSO in experiment [4] was 99.1% (inactive); in experiment [5] it was 154% (active); in experiment [5] (setting [6]), 156%; in experiment [5] (setting [7]), 148%.
Turning to `O=[N+]([O-])c1cc(S(=O)(=O)C(F)(F)F)ccc1Sc1nc2ccccc2s1`, the GFP response vs DMSO in experiment [1] is 95.6% (inactive); in experiment [1] (setting [6]), 95.1%; in experiment [1] (setting [7]), 93.1%; in experiment [3] it was 102% (inactive). For the same molecule, the GFP response relative to DMSO is 184% (active) in experiment [2], 162% in experiment [2] (setting [8]) and 192% in experiment [2] (setting [9]). Also, the GFP response, % of DMSO in experiment [4] is 88.1% (inactive); in experiment [5] it was 107% (inactive); in experiment [5] (setting [6]), 105%; in experiment [5] (setting [7]), 99.7%.
As for `Cc1[nH][nH]c(=O)c1C(c1ccc(-c2ccc(Cl)c(Cl)c2)o1)c1c(C)[nH][nH]c1=O`, the GFP response vs DMSO is 104% (inactive) in experiment [1], 104% in experiment [1] (setting [6]), 101% in experiment [1] (setting [7]) and 130% (inactive) in experiment [3]. Besides, the GFP response relative to DMSO was 173% (active) in experiment [2], 142% in experiment [2] (setting [8]) and 169% in experiment [2] (setting [9]). In addition, the GFP response, % of DMSO in experiment [4] is 115% (inactive); in experiment [5], 103% (inactive); in experiment [5] (setting [6]) it was 105%; in experiment [5] (setting [7]), 102%.
As for `COC(=O)c1cccc(-n2c(CCC(=O)O)ccc2-c2cccs2)c1`, the GFP response vs DMSO in experiment [1] was 99.2% (inactive); in experiment [1] (setting [6]) it was 98.9%; in experiment [1] (setting [7]), 100%; in experiment [3] it was 98.8% (inactive). For the same molecule, the GFP response relative to DMSO was 104% (inactive) in experiment [2], 103% in experiment [2] (setting [8]) and 103% in experiment [2] (setting [9]). The GFP response, % of DMSO is 103% (inactive) in experiment [4], 97.2% (inactive) in experiment [5], 96.8% in experiment [5] (setting [6]) and 97.7% in experiment [5] (setting [7]).
As to `Oc1ccc(/C=N/Nc2nc(-c3cccnc3)nc3ccccc23)c(O)c1`, the GFP response vs DMSO in experiment [1] is 93.5% (inactive); in experiment [1] (setting [6]) it was 95.3%; in experiment [1] (setting [7]) it was 94.6%; in experiment [3], 101% (inactive). In addition, the GFP response relative to DMSO in experiment [2] is 83.8% (inactive); in experiment [2] (setting [8]) it was 84.2%; in experiment [2] (setting [9]), 82.7%. The GFP response, % of DMSO was 101% (inactive) in experiment [4], 106% (inactive) in experiment [5], 108% in experiment [5] (setting [6]) and 105% in experiment [5] (setting [7]).
For the molecule `O=C(Nc1ccccc1)c1c(F)cccc1F`, the GFP response vs DMSO was 103% (inactive) in experiment [1], 103% in experiment [1] (setting [6]), 103% in experiment [1] (setting [7]) and 105% (inactive) in experiment [3]. In addition, the GFP response relative to DMSO was 97% (inactive) in experiment [2], 97.5% in experiment [2] (setting [8]) and 96.2% in experiment [2] (setting [9]). In addition, the GFP response, % of DMSO in experiment [4] is 102% (inactive); in experiment [5] it was 106% (inactive); in experiment [5] (setting [6]), 103%; in experiment [5] (setting [7]), 107%.
Regarding `COc1ccccc1C(=O)NNC(=S)NC(=O)c1cccs1`, the GFP response vs DMSO in experiment [1] was 116% (inactive); in experiment [1] (setting [6]), 126%; in experiment [1] (setting [7]), 107%; in experiment [3] it was 128% (inactive). Further, the GFP response relative to DMSO in experiment [2] is 225% (active); in experiment [2] (setting [8]) it was 181%; in experiment [2] (setting [9]) it was 202%. Moreover, the GFP response, % of DMSO is 89.6% (inactive) in experiment [4], 121% (inactive) in experiment [5], 124% in experiment [5] (setting [6]) and 108% in experiment [5] (setting [7]).
Regarding `Cc1cc(N)n2ncc(-c3ccccc3)c2n1`, the GFP response vs DMSO in experiment [1] is 95.6% (inactive); in experiment [1] (setting [6]), 95.1%; in experiment [1] (setting [7]), 94%; in experiment [3], 105% (inactive). Also, the GFP response relative to DMSO was 106% (inactive) in experiment [2], 102% in experiment [2] (setting [8]) and 106% in experiment [2] (setting [9]). Also, the GFP response, % of DMSO in experiment [4] is 89.4% (inactive); in experiment [5], 101% (inactive); in experiment [5] (setting [6]) it was 101%; in experiment [5] (setting [7]), 98.5%.
With `C=CCn1c(=O)c(C(=O)Nc2ccccc2C(=O)OCC)c(O)c2ccccc21`, the GFP response vs DMSO is 100% (inactive) in experiment [1], 101% in experiment [1] (setting [6]), 101% in experiment [1] (setting [7]) and 99.5% (inactive) in experiment [3]. Moreover, the figures for the GFP response relative to DMSO in experiment [2], in experiment [2] (setting [8]) and in experiment [2] (setting [9]) were 87.2% (inactive), 86.4% and 89.7%, respectively. Also, the GFP response, % of DMSO in experiment [4] was 101% (inactive); in experiment [5] it was 96.4% (inactive); in experiment [5] (setting [6]), 96.4%; in experiment [5] (setting [7]) it was 95.6%.
As to `CCCn1c(=O)c(C(=O)Nc2ccccc2C(=O)OC)c(O)c2ccccc21`, the GFP response vs DMSO was 101% (inactive) in experiment [1], 99% in experiment [1] (setting [6]), 103% in experiment [1] (setting [7]) and 97.8% (inactive) in experiment [3]. For the same molecule, the figures for the GFP response relative to DMSO in experiment [2], in experiment [2] (setting [8]) and in experiment [2] (setting [9]) were 92.6% (inactive), 94.1% and 95.2%, respectively. The GFP response, % of DMSO was 103% (inactive) in experiment [4], 93.9% (inactive) in experiment [5], 94.8% in experiment [5] (setting [6]) and 93.4% in experiment [5] (setting [7]).

The values above are taken from PubChem BioAssay.
